Measured values from ChEMBL document CHEMBL1135224, “Benzamide-based thiolcarbamates: a new class of HIV-1 NCp7 inhibitors” (Bioorg Med Chem Lett, 2002).

Legend:
[1] = tested on: Human immunodeficiency virus 1; assay: In vitro antiviral activity in HIV-1 CEM-SS cytoprotection assay.; type: functional, organism-based; conditions: Human immunodeficiency virus 1, CEM-SS
In short: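 Cytoprotection assay using CEM-SS cells infected with HIV-1 RF. Run in duplicate, with triplicates at each compound concentration; individual triplicates varied by 10% or less.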

CEM-SS = assay: In vitro cytotoxicity against CEM-SS cells.; type: functional, cell-based; conditions: Homo sapiens
In short: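 Growth inhibition of CEM-SS cells measured alongside the HIV-1 cytoprotection assay. Run in duplicate, with triplicates at each concentration; individual triplicates varied by 10% or less.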

Compound | EC50 [1] [µM] | IC50 (CEM-SS) [µM]
NC(=O)CCNC(=O)c1ccccc1SC(=O)NCCBr | 0.48 | 4.9
C[C@H](NC(=O)c1ccccc1SC(=O)NCCBr)C(N)=O | 0.92 | 8
